# In ChEMBL document CHEMBL3868627, “Radical scavenging and antibacterial activity of caffemides against gram positive, gram negative and clinical drug resistance bacteria” (Bioorg Med Chem Lett, 2016):
# Legend:
# [1] = system: Staphylococcus aureus; test: Bactericidal activity against Staphylococcus aureus ATCC 25923 at 50 ug/ml measured after 24 hrs by serial dilution method relative to control; assay type: functional
# [2] = system: Staphylococcus aureus; test: Antibacterial activity against Staphylococcus aureus ATCC 25923 assessed as colony forming units at 50 ug/ml measured after 24 hrs by serial dilution method (reference value: 77.66 +/- 5.13 10^6CFU); assay type: functional
# [3] = system: Pseudomonas aeruginosa; test: Antibacterial activity against Pseudomonas aeruginosa PAO1 ATCC 15692 assessed as colony forming units at 10 ug/ml measured after 1 hr by serial dilution method (reference value: 85.33 +/- 4.04 10^8CFU); assay type: functional
# [4] = system: Staphylococcus aureus; test: Antibacterial activity against Staphylococcus aureus ATCC 25923 assessed as colony forming units at 50 ug/ml measured after 6 hrs by serial dilution method (reference value: 65.66 +/- 3.51 10^6CFU); assay type: functional
# [5] = system: Pseudomonas aeruginosa; test: Antibacterial activity against Pseudomonas aeruginosa PAO1 ATCC 15692 assessed as colony forming units at 50 ug/ml measured after 3 hr by serial dilution method (reference value: 141.66 +/- 7.5 10^8CFU); assay type: functional
# [6] = system: Staphylococcus aureus; test: Antibacterial activity against Staphylococcus aureus ATCC 25923 assessed as colony forming units at 1 ug/ml measured after 24 hrs by serial dilution method (reference value: 77.66 +/- 5.13 10^6CFU); assay type: functional
# [7] = system: Mycolicibacterium smegmatis; test: Antibacterial activity against Mycobacterium smegmatis MC2 155 ATCC 700084 assessed as colony forming units at 200 ug/ml measured after 6 hrs by serial dilution method (reference value: 70 +/- 1.73 10^3CFU); assay type: functional
# Summary of the method: (§1)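 Bacteria were exposed to test compound over a range of µg/ml concentrations. Viable bacteria were counted by colony forming unit (CFU) assay at set time points (6 h and 24 h for M. smegmatis and S. aureus strains), and untreated bacteria served as the control. Percentage of population killed was calculated relative to the untreated control. Values are means ± S.D of three independent trials.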
# [8] = system: Staphylococcus aureus; test: Antibacterial activity against methicillin-resistant Staphylococcus aureus ATCC 43300 assessed as colony forming units at 1 ug/ml measured after 24 hrs by serial dilution method (reference value: 74 +/- 2 10^6CFU); assay type: functional; summary of the method: as §1
# [9] = system: Staphylococcus aureus; test: Antibacterial activity against Staphylococcus aureus ATCC 25923 assessed as colony forming units at 100 ug/ml measured after 24 hrs by serial dilution method (reference value: 77.66 +/- 5.13 10^6CFU); assay type: functional
# [10] = system: Mycolicibacterium smegmatis; test: Antibacterial activity against Mycobacterium smegmatis MC2 155 ATCC 700084 measured after 72 hrs by serial dilution method; assay type: functional
# [11] = system: Mycolicibacterium smegmatis; test: Antibacterial activity against Mycobacterium smegmatis MC2 155 ATCC 700084 assessed as colony forming units at 100 ug/ml measured after 6 hrs by serial dilution method (reference value: 70 +/- 1.73 10^3CFU); assay type: functional; summary of the method: as §1
# [12] = system: Mycolicibacterium smegmatis; test: Antibacterial activity against Mycobacterium smegmatis MC2 155 ATCC 700084 assessed as colony forming units at 50 ug/ml measured after 6 hrs by serial dilution method (reference value: 70 +/- 1.73 10^3CFU); assay type: functional; summary of the method: as §1
# [13] = system: Pseudomonas aeruginosa; test: Antibacterial activity against Pseudomonas aeruginosa PAO1 ATCC 15692 assessed as colony forming units at 10 ug/ml measured after 3 hr by serial dilution method (reference value: 141.66 +/- 7.5 10^8CFU); assay type: functional
# [14] = system: Pseudomonas aeruginosa; test: Antibacterial activity against Pseudomonas aeruginosa PAO1 ATCC 15692 measured after 1 to 3 hrs by serial dilution method
# [15] = system: Staphylococcus aureus; test: Antibacterial activity against Staphylococcus aureus ATCC 25923 assessed as colony forming units at 300 ug/ml measured after 24 hrs by serial dilution method (reference value: 77.66 +/- 5.13 10^6CFU); assay type: functional
# [16] = system: Staphylococcus aureus; test: Bactericidal activity against methicillin-resistant Staphylococcus aureus ATCC 43300 at 50 ug/ml measured after 24 hrs by serial dilution method relative to control; assay type: functional; summary of the method: as §1
# [17] = system: Staphylococcus aureus; test: Antibacterial activity against Staphylococcus aureus ATCC 25923 assessed as colony forming units at 300 ug/ml measured after 6 hrs by serial dilution method (reference value: 65.66 +/- 3.51 10^6CFU); assay type: functional; summary of the method: as §1
# [18] = system: Mycolicibacterium smegmatis; test: Antibacterial activity against Mycobacterium smegmatis MC2 155 ATCC 700084 assessed as colony forming units at 1 ug/ml measured after 6 hrs by serial dilution method (reference value: 70 +/- 1.73 10^3CFU); assay type: functional; summary of the method: as §1
# [19] = system: Pseudomonas aeruginosa; test: Antibacterial activity against Pseudomonas aeruginosa PAO1 ATCC 15692 assessed as colony forming units at 300 ug/ml measured after 3 hr by serial dilution method (reference value: 141.66 +/- 7.5 10^8CFU); assay type: functional
# [20] = system: Pseudomonas aeruginosa; test: Bactericidal activity against Pseudomonas aeruginosa PAO1 ATCC 15692 at >300 ug/ml measured after 1 and 3 hrs by serial dilution method relative to control; assay type: functional
# [21] = system: Staphylococcus aureus; test: Antibacterial activity against Staphylococcus aureus ATCC 25923 assessed as colony forming units at 500 ug/ml measured after 24 hrs by serial dilution method (reference value: 77.66 +/- 5.13 10^6CFU); assay type: functional
# [22] = system: Mycolicibacterium smegmatis; test: Bactericidal activity against Mycobacterium smegmatis MC2 155 ATCC 700084 at 50 ug/ml measured after 6 hrs by serial dilution method relative to control; assay type: functional; summary of the method: as §1
# [23] = system: Staphylococcus aureus; test: Bactericidal activity against methicillin-resistant Staphylococcus aureus ATCC 43300 at 50 ug/ml measured after 6 hrs by serial dilution method relative to control; assay type: functional; summary of the method: as §1
# [24] = system: Staphylococcus aureus; test: Antibacterial activity against methicillin-resistant Staphylococcus aureus ATCC 43300 assessed as colony forming units at 50 ug/ml measured after 6 hrs by serial dilution method (reference value: 64.33 +/- 3.51 10^6CFU); assay type: functional; summary of the method: as §1
# [25] = system: Staphylococcus aureus; test: Antibacterial activity against methicillin-resistant Staphylococcus aureus ATCC 43300 assessed as colony forming units at 10 ug/ml measured after 24 hrs by serial dilution method (reference value: 74 +/- 2 10^6CFU); assay type: functional; summary of the method: as §1
# [26] = system: Staphylococcus aureus; test: Antibacterial activity against methicillin-resistant Staphylococcus aureus ATCC 43300 measured after 24 hrs by serial dilution method; assay type: functional
# [27] = system: Mycolicibacterium smegmatis; test: Antibacterial activity against Mycobacterium smegmatis MC2 155 ATCC 700084 assessed as colony forming units at 500 ug/ml measured after 24 hrs by serial dilution method (reference value: 84 +/- 4.35 10^3CFU); assay type: functional; summary of the method: as §1
# [28] = system: Pseudomonas aeruginosa; test: Antibacterial activity against Pseudomonas aeruginosa PAO1 ATCC 15692 assessed as colony forming units at 500 ug/ml measured after 3 hr by serial dilution method (reference value: 141.66 +/- 7.5 10^8CFU); assay type: functional
# [29] = system: Staphylococcus aureus; test: Antibacterial activity against methicillin-resistant Staphylococcus aureus ATCC 43300 assessed as colony forming units at 100 ug/ml measured after 6 hrs by serial dilution method (reference value: 64.33 +/- 3.51 10^6CFU); assay type: functional; summary of the method: as §1
# [30] = system: Staphylococcus aureus; test: Bactericidal activity against methicillin-resistant Staphylococcus aureus ATCC 43300 at >100 ug/ml measured after 6 and 24 hrs by serial dilution method relative to control; assay type: functional; summary of the method: as §1
smiles,measurement,setting,value
Cc1ccc(O)c(NC(=O)/C=C/c2ccc(O)c(O)c2)c1,Activity,[1],89.6%
same,Activity,[2],8 ×10⁶ CFU
same,Activity,[3],59.33 ×10⁸ CFU
same,Activity,[4],13.66 ×10⁶ CFU
same,Activity,[5],87 ×10⁸ CFU
same,Activity,[6],75.66 ×10⁶ CFU
same,Activity,[7],6.33 ×10³ CFU
same,Activity,[8],54.33 ×10⁶ CFU
same,Activity,[9],0 ×10⁶ CFU
same,Activity,[10],Dose-dependent effect
same,Activity,[11],14.33 ×10³ CFU
same,Activity,[12],25.33 ×10³ CFU
same,Activity,[13],112 ×10⁸ CFU
same,Activity,[14],Dose-dependent effect
same,Activity,[15],0 ×10⁶ CFU
same,Activity,[16],64.8%
same,Activity,[17],0 ×10⁶ CFU
same,Activity,[18],65.66 ×10³ CFU
same,Activity,[19],0 ×10⁸ CFU
same,Activity,[20],100%
same,Activity,[21],0 ×10⁶ CFU
same,Activity,[22],63.8%
same,Activity,[23],57.5%
same,Activity,[24],27.33 ×10⁶ CFU
same,Activity,[25],41.33 ×10⁶ CFU
same,Activity,[26],Dose-dependent effect
same,Activity,[27],0 ×10³ CFU
same,Activity,[28],0 ×10⁸ CFU
same,Activity,[29],20.33 ×10⁶ CFU
same,Activity,[30],100%
O=C(/C=C/c1ccc(O)c(O)c1)Nc1ccccc1Nc1ccccc1,Activity,[1],68.2%
same,Activity,[2],24.66 ×10⁶ CFU
same,Activity,[3],50.33 ×10⁸ CFU
same,Activity,[4],8.66 ×10⁶ CFU
same,Activity,[5],53.66 ×10⁸ CFU
same,Activity,[6],68.33 ×10⁶ CFU
same,Activity,[7],15 ×10³ CFU
same,Activity,[8],60 ×10⁶ CFU
same,Activity,[9],11.66 ×10⁶ CFU
same,Activity,[10],Dose-dependent effect
same,Activity,[11],24.66 ×10³ CFU
same,Activity,[12],33.66 ×10³ CFU
same,Activity,[13],91.66 ×10⁸ CFU
same,Activity,[14],Dose-dependent effect
same,Activity,[15],0 ×10⁶ CFU
same,Activity,[16],61.2%
same,Activity,[17],0 ×10⁶ CFU
same,Activity,[18],52.33 ×10³ CFU
same,Activity,[19],0 ×10⁸ CFU
same,Activity,[20],100%
same,Activity,[21],0 ×10⁶ CFU
same,Activity,[22],51.9%
same,Activity,[23],52.8%
same,Activity,[24],30.33 ×10⁶ CFU
same,Activity,[25],41.66 ×10⁶ CFU
same,Activity,[26],Dose-dependent effect
same,Activity,[27],0 ×10³ CFU
same,Activity,[28],0 ×10⁸ CFU
same,Activity,[29],24.33 ×10⁶ CFU
same,Activity,[30],100%
